IDH1 R132H inh: inhibitors of human IDH1 R132H. O75874. IDH1 R132H reductase, diaphorase/resazurin fluorescence, 60 min. inhibition, % at 10 µM. 70,000 compounds, 0.18% hits; in the data active means inhibition above about 34%; inconclusive means no clear call, values can overlap the other calls; inactive means below about 11%;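 further: 0% = DMSO and 100% = no enzyme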
Pf Dd2 inh: P. falciparum Dd2 growth inhibition; activity change, % at 10 µM; 94,000 compounds, 2.3% hits; SYBR Green, 72 h; hits give low values; in the data active means activity change below about -80%; inconclusive means no clear call, values can overlap the other calls
T cruzi growth-1: blocks T. cruzi growth in NIH3T3 culture; T. cruzi beta-gal in NIH3T3, GalScreen luminescence, 90 h; inhibition, % at 8.34 µM; 77,000 compounds, 5.9% hits; AID 624255;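 active means mean inhibition above about 93%, with at least 55% of replicates each passing it, limit read from the data, passing the limit was not always enough; inconclusive means only one of those two conditions holds; inactive means neither condition holds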
KDM4C inh: KDM4C (human) demethylase inhibition | Q9H3R0 | GST-KDM4C 2-372, H3K9me3 peptide, LANCE TR-FRET | inhibition, % at 12.5 µM | 96,000 compounds, 0.15% hits | AID 720574;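 active means mean replicate inhibition above about 25%, with at least 55% of replicates also reaching it, limit read from the data, passing the limit was not always enough; inconclusive means only one of those two conditions met; inactive means neither condition met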
Target sequence (Q9H3R0 2-372 limits assumed): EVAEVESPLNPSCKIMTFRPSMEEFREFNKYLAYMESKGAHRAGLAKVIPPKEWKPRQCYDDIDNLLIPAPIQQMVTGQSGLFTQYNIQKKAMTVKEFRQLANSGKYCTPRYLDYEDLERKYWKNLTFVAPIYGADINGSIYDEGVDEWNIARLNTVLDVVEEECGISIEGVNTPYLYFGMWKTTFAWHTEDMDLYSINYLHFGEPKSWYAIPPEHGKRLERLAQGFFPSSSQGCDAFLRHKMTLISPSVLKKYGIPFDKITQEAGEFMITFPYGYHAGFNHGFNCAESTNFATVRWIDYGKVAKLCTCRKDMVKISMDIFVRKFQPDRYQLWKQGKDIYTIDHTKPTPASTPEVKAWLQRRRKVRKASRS
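Test system: N-terminal GST-fused human GASC-1 (KDM4C) fragment, residues 2-372; quantity: GASC-1 enzyme at 10 nM final in reaction; dosing: single dose; schedule: 30 min demethylation and 1 h detection at room temperature; signal: LANCE TR-FRET, excitation 340 nm, emissions 618 and 671 nm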
T cruzi growth-2: inhibitors of T. cruzi proliferation | T. cruzi beta-gal in NIH3T3, GalScreen luminescence, 90 h | inhibition, % at 8.35 µM | AID 651739 | shares compounds with T cruzi growth-1 | 5,600 compounds, 72% hits;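 active means mean replicate inhibition above about 95% and at least 55% of replicates individually reaching it, limit read from the data; inconclusive means only one of the two criteria is met; inactive means neither criterion is met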
T cruzi growth-3: inhibitors of T. cruzi proliferation. 5,600 compounds, 21% hits. shares compounds with T cruzi growth-1. inhibition, % at 2.09 µM. T. cruzi beta-gal in NIH3T3, GalScreen luminescence, 90 h;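 active means mean inhibition above about 95%, with at least 55% of replicates also reaching it, limit read from the data; inconclusive means meets just one of the two conditions; inactive means meets neither condition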;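 further: plate controls were neutral control median for no effect and positive control median for full effect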
3T3 cytotox: NIH/3T3 (mouse) viability loss | shares compounds with T cruzi growth-1 | NIH/3T3 viability, CellTiter-Glo ATP luminescence, 90 h | cytotoxicity (signal decrease), % at 8.35 µM | 5,600 compounds, 14% hits | AID 651742;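 active means mean signal decrease across replicates above about 35% based on untreated-well scatter, with enough replicates individually passing, limit read from the data; inconclusive means no rule stated though some were filed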;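 further: 0% = median of neutral control wells and 100% = median of positive control wells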
3T3 cytotox 2: cytotoxicity in mouse NIH/3T3 fibroblasts | NIH/3T3 viability, CellTiter-Glo ATP luminescence, 90 h | inhibition, % at 24.9 µM | 5,600 compounds, 56% hits | shares compounds with T cruzi growth-1;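 active means mean loss of cell viability signal at or above a set limit, and enough replicates individually reaching it; inconclusive means meets only the mean limit or only the replicate share; inactive means meets neither condition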;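 further: 0% = median of neutral control wells and 100% = median of positive control wells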
* = called active by the depositor; ? = inconclusive; / = no result given. In the library only some 5.9% were active in any assay of this set; here they are far more common.

SMILES | IDH1 R132H inh | Pf Dd2 inh | T cruzi growth-1 | KDM4C inh | T cruzi growth-2 | T cruzi growth-3 | 3T3 cytotox | 3T3 cytotox 2
CO[C@@H](CN(C)S(=O)(=O)c1ccc(Cl)cc1)[C@@H](C)CN(Cc1ccccc1Cl)[C@H](C)CO | -1 | -52 | ? | 3 | 101* | -13 | 13 | 99*
C[C@H](CO)N1C[C@H](C)[C@@H](CN(C)Cc2ccc(C(F)(F)F)cc2)OCCCC[C@H](C)Oc2ccc(NC(=O)Nc3ccc4c(c3)OCO4)cc2C1=O | 0 | 21 | 80 | -2 | / | / | / | /
O=C(Nc1ccccc1)N1CCCCN2[C@H](CO)[C@H](c3ccc(-c4ccccc4)cc3)[C@H]2C1 | / | -35 | 103* | -1 | 101* | 64 | 56* | 104*
CCCNC(=O)[C@@H]1[C@@H](CO)[C@@H]2Cn3c(ccc(C4=CCCC4)c3=O)[C@H]1N2 | / | 3 | 100* | 4 | -4 | -19 | -2 | -7
CC(C)c1ccc(NC(=O)Cn2cc([N+](=O)[O-])cn2)cc1 | 0 | / | / | / | / | / | / | /
COc1cccc(-c2ccc([C@H]3[C@H](CO)N4CCCCN(C(=O)c5ccc6c(c5)OCO6)C[C@@H]34)cc2)c1 | / | 0 | 109* | -2 | 101* | 45 | 40* | 72*
C[C@@H]1CCCCO[C@@H](CN(C)S(=O)(=O)c2ccc(Cl)cc2)[C@H](C)CN([C@H](C)CO)C(=O)c2cc(NS(=O)(=O)c3ccccc3)ccc2O1 | / | -70 | 104 | -1 | / | / | / | /
O=C(Nc1sc2c(c1C(=O)NCc1cccnc1)CCCC2)c1ccc([N+](=O)[O-])cc1 | 0 | / | / | / | / | / | / | /
CCN1[C@@H]2Cn3c(ccc(C4=CCCC4)c3=O)[C@H]1[C@@H](C(=O)NCc1ccccn1)[C@@H]2CO | / | -4 | 99* | 1 | 9 | -9 | -14 | -7
Cc1ccc(S(=O)(=O)Nc2ccc3c(c2)C(=O)N([C@H](C)CO)C[C@H](C)[C@@H](CN(C)CC2CC2)OCCCC[C@H](C)O3)cc1 | / | -6 | 57 | 2 | / | / | / | /
COCC(=O)N1CCCCN2[C@@H](CO)[C@H](c3ccc(C#Cc4ccccc4)cc3)[C@@H]2C1 | / | 37 | 97* | -1 | ? | 10 | 33 | 62*
N#C[C@@H]1[C@@H](c2ccc(C3=CCCCC3)cc2)[C@H](CO)N1C(=O)c1cccc(F)c1 | / | 15 | 100* | -1 | 88 | 33 | 5 | 76*
CO[C@@H]1CN(C)C(=O)c2cc(NS(=O)(=O)c3cccc(F)c3)ccc2OC[C@H](C)N(Cc2cc(F)ccc2F)C[C@H]1C | 0 | -32 | 86 | -1 | / | / | / | /
CCn1c(SCC(=O)Nc2cccc(SC)c2)nnc1-c1ccc(Cl)cc1 | 0 | / | / | / | / | / | / | /
Nc1cc(N)nc(SCC(=O)N2CCN(c3ccc(Cl)cc3)CC2)n1 | 0 | / | / | / | / | / | / | /
O=C(C[C@@H]1CC[C@@H]2[C@H](COC[C@@H](O)CN2Cc2ccccc2)O1)NCc1ccccc1Cl | / | -7 | 100* | 1 | 60 | 59 | 12 | 16
COc1ccccc1N(CC(=O)Nc1cccc([N+](=O)[O-])c1C)S(C)(=O)=O | 0 | / | / | / | / | / | / | /
C[C@@H]1CCCCO[C@H](CN(C)Cc2ccc(Cl)c(Cl)c2)[C@@H](C)CN([C@H](C)CO)C(=O)c2cc(NC(=O)Nc3ccc4c(c3)OCO4)ccc2O1 | / | 8 | 103* | 1 | 107* | 105* | 25 | 13
C[C@H]1CN([C@@H](C)CO)S(=O)(=O)c2ccc(C#Cc3ccccc3F)cc2O[C@@H]1CN(C)C(=O)Cc1ccccc1 | 1 | -70 | 121* | -3 | 106* | 107* | 12 | 103*
Cc1ccccc1S(=O)(=O)N1CC[C@H]2[C@H](CO)Nc3ccc(-c4ccccc4F)cc3[C@H]21 | / | -7 | 109* | -2 | 99* | 31 | 43* | 103*
C[C@@H]1CN([C@@H](C)CO)S(=O)(=O)c2ccc(-c3cccc(F)c3)cc2O[C@H]1CN(C)S(=O)(=O)c1ccccc1 | 0 | -63 | 122* | -1 | 99* | 106* | 58* | 49*
CSc1nsc(SCC(=O)c2ccc([N+](=O)[O-])cc2)n1 | 0 | / | / | / | / | / | / | /
C[C@@H]1CN([C@@H](C)CO)C(=O)c2cc(/C=C/c3ccccc3)cnc2O[C@H]1CN(C)C(=O)Nc1ccccc1F | -2 | -51 | 126* | -4 | 108* | 105* | -3 | 17
CN1c2ccc(C3=CCCCC3)cc2[C@@H]2[C@@H](CCN2S(=O)(=O)c2ccccc2)[C@@H]1CO | / | -17 | 105* | 0 | 96* | 106* | 33 | 78*
CN1C(=O)c2cc(NC(=O)C3CC3)ccc2OC[C@@H]2O[C@@H](CC(=O)NCCN3CCCC3)CC[C@H]21 | / | -18 | 28 | 1 | / | / | / | /
SMILES | IDH1 R132H inh | Pf Dd2 inh | T cruzi growth-1 | KDM4C inh | T cruzi growth-2 | T cruzi growth-3 | 3T3 cytotox | 3T3 cytotox 2
CC(C)CC#Cc1ccc2c(c1)O[C@H](CN(C)C(=O)C1CCCCC1)[C@@H](C)CN([C@@H](C)CO)S2(=O)=O | / | -39 | 112* | -1 | 100* | 116* | 10 | 104*
C[C@H]1CN([C@@H](C)CO)S(=O)(=O)c2ccc(C#CC3CC3)cc2O[C@@H]1CN(C)C(=O)Cc1ccncc1 | / | -50 | 96* | 1 | 104* | 74 | -30 | -17
CCc1cnc(N2[C@H](CO)[C@@H](c3ccc(C#CC(C)C)cc3)[C@@H]2C#N)s1 | / | -41 | 99* | -1 | 101* | 104* | -2 | 52*
N#C[C@@H]1[C@@H](c2ccccc2)[C@H](CO)N1C(=O)CN1CCOCC1 | / | 23 | 64 | -1 | / | / | / | /
N#Cc1c(NC(=O)COc2ccc(C(=O)NC3CCCCC3)cc2)sc2c1CCC2 | 0 | / | / | / | / | / | / | /
C[C@@H]1CN([C@H](C)CO)C(=O)c2cc(NC(=O)C3CCCCC3)ccc2O[C@@H](C)CCCCO[C@@H]1CN(C)Cc1ccncc1 | 3 | -22 | 105* | 3 | 56 | 11 | -13 | -6
Cc1ccccc1/C=C1\Sc2ccccc2N(CC(=O)NC(C)c2ccccc2)C1=O (stereo not given) | -1 | / | / | / | / | / | / | /
C[C@@H]1CCCCO[C@H](CN(C)S(=O)(=O)c2ccccc2)[C@H](C)CN([C@@H](C)CO)C(=O)c2cc(NC(=O)Nc3ccccc3)ccc2O1 | 0 | -41 | 51 | 0 | / | / | / | /
CC(C)NC(=O)N1CCCCN2[C@H](C1)[C@H](c1ccc(C#CC3CC3)cc1)[C@@H]2CO | / | 0 | 36 | 1 | / | / | / | /
CCc1csc(N2[C@@H](C#N)[C@H](c3ccc(C#Cc4ccc(F)cc4)cc3)[C@@H]2CO)n1 | / | -52 | 106* | -5 | 97* | 110* | -29 | 21
Cn1cnc(CCNC(=O)C[C@@H]2CC[C@H]3[C@@H](COC[C@H](O)CN3C(=O)Nc3ccc(C(F)(F)F)cc3)O2)c1 | / | -18 | 52 | 0 | / | / | / | /
C[C@@H]1CN([C@@H](C)CO)S(=O)(=O)c2ccc(C#Cc3cccc(F)c3)cc2O[C@H]1CN(C)S(=O)(=O)c1ccccc1F | -2 | -79 | 112* | -3 | 110* | ? | 8 | 34*

Assay outcomes from PubChem BioAssay.
